Measured values taken from ChEMBL document CHEMBL2203025, “6,7-Dihydroxy-1-oxoisoindoline-4-sulfonamide-containing HIV-1 integrase inhibitors” (Bioorg Med Chem Lett, 2012).

Assays:
[1] = biological target: T1, Human immunodeficiency virus type 1 integrase (Human immunodeficiency virus 1, UniProt Q7ZJM1); experiment: Inhibition of HIV1 recombinant integrase 3' processing activity using [32P]-labeled oligonucleotide a substrate after 30 mins by electrophoretic analysis
Outline: (§1)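 Gel-based IN assay run in vitro with Mg2+ as cofactor. IC50 values were determined separately for the 3'-processing and strand transfer reactions.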

[2] = biological target: T1, Human immunodeficiency virus type 1 integrase; experiment: Inhibition of HIV1 recombinant integrase strand transfer activity using [32P]-labeled oligonucleotide a substrate after 30 mins by electrophoretic analysis; outline: as §1
[3] = test system: Human immunodeficiency virus 1; experiment: Antiviral activity against HIV1 expressing wild type integrase infected in HOS cells; type: functional, organism-based; details: Human immunodeficiency virus 1, HOS
Outline: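 HOS cells infected with a lentiviral vector carrying wild-type IN; EC50 from the infected cells.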

[4] = test system: Human immunodeficiency virus 1; experiment: Ratio of EC50 for HIV1 expressing integrase Y143R mutant to EC50 for HIV1 expressing wild type integrase; type: functional
HOS = experiment: Cytotoxicity against human HOS cells assessed as reduction in ATP level; type: cell-based
[5] = Selectivity index, ratio of CC50 for human HOS cells to EC50 for HIV1 expressing wild type integrase; type: toxicity, cell-based; details: read-out: Ratio CC50/EC50

T1 sequence (Q7ZJM1 whole entry): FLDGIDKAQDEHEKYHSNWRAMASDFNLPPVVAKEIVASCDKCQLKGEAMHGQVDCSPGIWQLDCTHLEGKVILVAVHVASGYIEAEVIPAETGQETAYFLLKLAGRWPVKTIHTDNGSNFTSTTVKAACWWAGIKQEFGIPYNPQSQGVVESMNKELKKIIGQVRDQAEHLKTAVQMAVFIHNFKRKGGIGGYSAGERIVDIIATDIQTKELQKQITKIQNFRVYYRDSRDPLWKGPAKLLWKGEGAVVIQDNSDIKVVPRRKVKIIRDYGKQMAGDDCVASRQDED

In the case of `CN(C)CCCNS(=O)(=O)c1cc(O)c(O)c2c1CN(Cc1ccc(F)c(Cl)c1)C2=O`, the IC50 [1] is reported as 15.9 µM and the IC50 [2] is reported as 0.24 µM.
For `CN(C)S(=O)(=O)c1c(O)c(O)c(O)c2c1CN(Cc1ccc(F)c(Cl)c1)C2=O`, the EC50 [3] was 0.159 µM, the IC50 [1] was 7.6 µM and the “Ratio EC50” value [4] was 2. It also gave a CC50 (HOS) of 4.6 µM, a selectivity ratio [5] of 29 and an IC50 [2] of 0.26 µM.
With `CN(C)S(=O)(=O)c1ccc(-c2c(O)c(O)c3c(c2S(=O)(=O)N(C)C)CN(Cc2ccc(F)c(Cl)c2)C3=O)cc1` the EC50 [3] was 0.132 µM, the IC50 [1] was 35.2 µM and the “Ratio EC50” value [4] was 4. It also gave a CC50 (HOS) of 2.8 µM, a selectivity ratio [5] of 21 and an IC50 [2] of 0.25 µM.
In the case of `Cc1cc2c(c(O)c1O)C(=O)N(Cc1ccc(F)c(Cl)c1)C2`, the IC50 [1] is reported as > 111 µM and the IC50 [2] is reported as 11.5 µM.
In the case of `CCCCc1cc2c(c(O)c1O)C(=O)N(Cc1ccc(F)c(Cl)c1)C2`, the IC50 [1] is reported as > 111 µM and the IC50 [2] is reported as 6.8 µM.
For `CC(C)c1cc2c(c(O)c1O)C(=O)N(Cc1ccc(F)c(Cl)c1)C2`, the IC50 [1] was > 111 µM and the IC50 [2] was 5.4 µM.
For `O=C1c2c(cc(-c3ccccc3)c(O)c2O)CN1Cc1ccc(F)c(Cl)c1`, the IC50 [1] was > 111 µM and the IC50 [2] was 0.87 µM.
In the case of `O=C1c2c(cc(O)c(O)c2O)CN1Cc1ccc(F)c(Cl)c1`, the IC50 [1] is reported as 36 µM and the IC50 [2] is reported as 1.5 µM.
With `CN(C)S(=O)(=O)c1ccc(-c2cc3c(c(O)c2O)C(=O)N(Cc2ccc(F)c(Cl)c2)C3)cc1` the IC50 [1] was > 111 µM and the IC50 [2] was 0.4 µM.
With `CNS(=O)(=O)c1cc(O)c(O)c2c1CN(Cc1ccc(F)c(Cl)c1)C2=O` the EC50 [3] was 0.04 µM, the IC50 [1] was 17.5 µM and the “Ratio EC50” value [4] was 1. It also gave a CC50 (HOS) of 4.3 µM, a selectivity ratio [5] of 108 and an IC50 [2] of 0.12 µM.
With `CCN(CC)S(=O)(=O)c1cc(O)c(O)c2c1CN(Cc1ccc(F)c(Cl)c1)C2=O` the EC50 [3] was 0.017 µM, the IC50 [1] was 9.5 µM and the “Ratio EC50” value [4] was 3. For the same molecule, the CC50 (HOS) was 8.4 µM, the selectivity ratio [5] was 494 and the IC50 [2] was 0.054 µM.
With `O=C1c2c(O)c(O)cc(S(=O)(=O)NCCCBr)c2CN1Cc1ccc(F)c(Cl)c1` the EC50 [3] was 0.093 µM, the IC50 [1] was 14.7 µM and the “Ratio EC50” value [4] was 1. The CC50 (HOS) was 4.6 µM, the selectivity ratio [5] was 49 and the IC50 [2] was 0.11 µM.
Work on `O=C1c2c(O)c(O)cc(S(=O)(=O)NCCN3CCOCC3)c2CN1Cc1ccc(F)c(Cl)c1` yielded an IC50 [1] of 30.2 µM and an IC50 [2] of 0.32 µM.
`O=C1c2c(O)c(O)cc(S(=O)(=O)NCCN3CCNCC3)c2CN1Cc1ccc(F)c(Cl)c1` gave an IC50 [1] of 19.3 µM and an IC50 [2] of 0.31 µM.
`O=C1c2c(O)c(O)cc(S(=O)(=O)NCc3ccccn3)c2CN1Cc1ccc(F)c(Cl)c1` gave an IC50 [1] of 23 µM and an IC50 [2] of 0.37 µM.
In the case of `CN1CCN(S(=O)(=O)c2cc(O)c(O)c3c2CN(Cc2ccc(F)c(Cl)c2)C3=O)CC1`, the EC50 [3] is reported as 0.043 µM, the IC50 [1] is reported as 23 µM and the “Ratio EC50” value [4] is reported as 1. It also gave a CC50 (HOS) of 6.2 µM, a selectivity ratio [5] of 144 and an IC50 [2] of 0.4 µM.
`NCCN1CCN(S(=O)(=O)c2cc(O)c(O)c3c2CN(Cc2ccc(F)c(Cl)c2)C3=O)CC1` showed an IC50 [1] of 21.2 µM and an IC50 [2] of 0.19 µM.
With `O=C1c2c(O)c(O)cc(S(=O)(=O)N3CCOCC3)c2CN1Cc1ccc(F)c(Cl)c1` the EC50 [3] was 0.022 µM, the IC50 [1] was 6.8 µM and the “Ratio EC50” value [4] was 2. It also gave a CC50 (HOS) of 5.3 µM, a selectivity ratio [5] of 241 and an IC50 [2] of 0.047 µM.
With `O=C(O)CNS(=O)(=O)c1cc(O)c(O)c2c1CN(Cc1ccc(F)c(Cl)c1)C2=O` the EC50 [3] was 0.929 µM, the IC50 [1] was 11.7 µM and the “Ratio EC50” value [4] was 3. The CC50 (HOS) was 107 µM, the selectivity ratio [5] was 115 and the IC50 [2] was 0.08 µM.
For `CN(CC(=O)O)S(=O)(=O)c1cc(O)c(O)c2c1CN(Cc1ccc(F)c(Cl)c1)C2=O`, the EC50 [3] was 0.14 µM, the IC50 [1] was 6.9 µM and the “Ratio EC50” value [4] was 2. For the same molecule, the CC50 (HOS) was 95.2 µM, the selectivity ratio [5] was 680 and the IC50 [2] was 0.058 µM.
With `Cc1c(O)c(O)c2c(c1S(=O)(=O)N(C)C)CN(Cc1ccc(F)c(Cl)c1)C2=O` the EC50 [3] was 0.322 µM, the IC50 [1] was 49.7 µM and the “Ratio EC50” value [4] was 2. The CC50 (HOS) was 6.3 µM, the selectivity ratio [5] was 20 and the IC50 [2] was 2.8 µM.
In the case of `CCCCc1c(O)c(O)c2c(c1S(=O)(=O)N(C)C)CN(Cc1ccc(F)c(Cl)c1)C2=O`, the EC50 [3] is reported as 3.8 µM, the IC50 [1] is reported as > 111 µM and the “Ratio EC50” value [4] is reported as 1. The CC50 (HOS) was 7 µM, the selectivity ratio [5] was 2 and the IC50 [2] was 2.3 µM.
In the case of `CC(C)c1c(O)c(O)c2c(c1S(=O)(=O)N(C)C)CN(Cc1ccc(F)c(Cl)c1)C2=O`, the EC50 [3] is reported as 3.6 µM, the IC50 [1] is reported as > 111 µM and the CC50 (HOS) is reported as 12.1 µM. The selectivity ratio [5] was 3 and the IC50 [2] was 0.19 µM.
In the case of `CC(C)c1c(O)c(O)c2c(c1S(=O)(=O)N1CCOCC1)CN(Cc1ccc(F)c(Cl)c1)C2=O`, the EC50 [3] is reported as 3.4 µM, the IC50 [1] is reported as > 111 µM and the “Ratio EC50” value [4] is reported as 4. The CC50 (HOS) was 5.9 µM, the selectivity ratio [5] was 2 and the IC50 [2] was 0.41 µM.
With `O=C1c2c(ccc(O)c2O)CN1Cc1ccc(F)c(Cl)c1` the EC50 [3] was 0.447 µM, the “Ratio EC50” value [4] was 1 and the selectivity ratio [5] was 12.
